Test results reported in ChEMBL document CHEMBL4342460, “1-(2'-Bromobenzyl)-6,7-dihydroxy-N-methyl-tetrahydroisoquinoline and 1,2-Demethyl-nuciferine as Agonists in Human D2 Dopamine Receptors” (J Nat Prod, 2020).
The source made the active and inactive calls. The rule behind the calls is not given here.

Columns and labels:
D(2) dopamine receptor [1] = target: T1, D(2) dopamine receptor (Homo sapiens, UniProt P14416); assay: Displacement of [3H]spiperone from human D2S receptor expressed in CHO-K1 cells by radioligand competitive binding analysis; type: cell-based
[2] = Displacement of [3H]spiperone from human D4.2 receptor expressed in CHO-K1 cells by radioligand competitive binding analysis; type: cell-based
Procedure, shortened: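 Competition for [3H]-spiperone on membranes from CHO-K1 cells stably expressing human D4.2 receptor, with nonspecific binding set by 25 μM haloperidol. Six concentrations run, from 1 nM to 100 μM or 0.1 nM to 10 μM. Curves fitted to a single-site model, and Ki derived using radioligand concentration and Kd from saturation binding. Clozapine reference. n = 2, mean SEM.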

D(2) dopamine receptor [3] = target: T1, D(2) dopamine receptor; assay: (§1) Agonist activity at human D2S receptor expressed in CHOK1 cells assessed as inhibition of forskolin induced cAMP production by measuring Emax for cAMP accumulation at 100 uM preincubated for 10 mins followed by forskolin addition and measured after 5 mins by HTRF assay relative to quinpirole; type: functional, cell-based
Procedure, shortened: (§2)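 CHO-K1 cells stably transfected with human D2S cDNA, kept in 500 μg/mL G418. Cells in stimulation buffer with 500 μM IBMX took compound for 10 min at 37 °C, then forskolin (10 μM) for 5 min. Intracellular cAMP read by HTRF. Efficacy is percent of maximal quinpirole response. Basal cAMP from wells lacking compound, quinpirole and forskolin. n = 3−4 independent experiments in triplicate, mean SEM.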

D(2) dopamine receptor [4] = target: T1, D(2) dopamine receptor; assay: as §1, with “10” for “100”, “quinpirole (reference value: 98.8 +/- 0.6%)” for “quinpirole”; type: functional, cell-based; procedure, shortened: as §2
D(3) dopamine receptor = D(3) dopamine receptor (Homo sapiens, UniProt P35462); assay: Displacement of [3H]spiperone from human D3 receptor expressed in CHO-K1 cells by radioligand competitive binding analysis; type: cell-based
D(2) dopamine receptor [5] = target: T1, D(2) dopamine receptor; assay: Antagonist activity at human D2S receptor expressed in CHOK1 cells assessed as suppression of quinpirole-induced inhibition of forskolin induced cAMP production at 10 uM preincubated for 10 mins followed by forskolin addition and measured after 5 mins in presence of 100 nM quinpirole by HTRF assay relative to quinpirole EC50; type: functional, cell-based
Procedure, shortened: (§3)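 CHO-K1 cells stably transfected with human D2S (short isoform) cDNA. Test compound (10 μM) was added at the same time as quinpirole (10 pM to 100 μM). Cells were in stimulation buffer with 500 μM IBMX for 10 min at 37 °C, then 10 μM forskolin for 5 min. cAMP was read by HTRF, with basal wells lacking all additions. n = 3−4 independent experiments, in triplicate.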

CHO-K1 = assay: Displacement of [3H]spiperone from human D4.2 receptor expressed in CHO-K1 cells at 10 uM by radioligand competitive binding analysis relative to control; type: cell-based
Procedure, shortened: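 Membranes from CHO-K1 cells stably expressing human D4.2 receptor. Radioligand [3H]-spiperone. Nonspecific binding defined with 25 μM haloperidol. […] Clozapine served as reference competitor. n = 2, mean SEM.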

D(2) dopamine receptor [6] = target: T1, D(2) dopamine receptor; assay: Agonist activity at human D2S receptor expressed in CHOK1 cells assessed as inhibition of forskolin induced cAMP production preincubated for 10 mins followed by forskolin addition and measured after 5 mins by HTRF assay relative to control; type: functional, cell-based
D(2) dopamine receptor [7] = target: T1, D(2) dopamine receptor; assay: Agonist activity at human D2S receptor expressed in CHOK1 cells assessed as inhibition of forskolin induced cAMP production at 10 uM preincubated for 10 mins followed by forskolin addition and measured after 5 mins in presence of low concentration of quinpirole by HTRF assay; type: functional, cell-based; procedure, shortened: as §3

T1 sequence (P14416 whole entry): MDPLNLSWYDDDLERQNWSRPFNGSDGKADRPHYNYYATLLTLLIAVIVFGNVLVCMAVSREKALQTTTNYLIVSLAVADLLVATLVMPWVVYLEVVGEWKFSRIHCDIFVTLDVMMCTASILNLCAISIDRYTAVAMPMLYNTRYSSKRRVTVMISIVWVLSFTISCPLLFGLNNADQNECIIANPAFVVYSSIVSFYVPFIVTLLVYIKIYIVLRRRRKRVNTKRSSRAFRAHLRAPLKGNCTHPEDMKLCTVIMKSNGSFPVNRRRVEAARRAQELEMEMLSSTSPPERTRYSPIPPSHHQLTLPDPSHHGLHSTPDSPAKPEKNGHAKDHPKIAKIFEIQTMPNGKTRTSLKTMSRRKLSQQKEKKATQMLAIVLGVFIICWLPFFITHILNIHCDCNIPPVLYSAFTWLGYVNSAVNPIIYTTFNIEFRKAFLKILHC
Sequence of D(3) dopamine receptor (P35462 whole entry): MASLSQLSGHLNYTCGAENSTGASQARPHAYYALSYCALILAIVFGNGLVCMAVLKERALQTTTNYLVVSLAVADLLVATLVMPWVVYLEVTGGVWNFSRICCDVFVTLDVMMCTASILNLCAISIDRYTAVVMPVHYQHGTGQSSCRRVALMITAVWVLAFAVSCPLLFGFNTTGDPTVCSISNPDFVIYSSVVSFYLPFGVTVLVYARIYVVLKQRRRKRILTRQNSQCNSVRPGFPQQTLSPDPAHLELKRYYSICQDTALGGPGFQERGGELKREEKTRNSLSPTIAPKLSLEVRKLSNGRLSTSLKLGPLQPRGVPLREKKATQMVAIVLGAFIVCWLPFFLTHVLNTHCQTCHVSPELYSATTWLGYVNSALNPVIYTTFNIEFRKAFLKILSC

| Compound | Ki (D(2) dopamine receptor [1]) [nM] | Activity [2] | Ki [2] [nM] | pKi [2] | Emax (D(2) dopamine receptor [3]) [%] | Emax (D(2) dopamine receptor [4]) [%] | Activity (D(3) dopamine receptor) | Ki (D(3) dopamine receptor) [nM] | fold change (FC) (D(2) dopamine receptor [5]) | inhibition (CHO-K1) [%] | EC50 (D(2) dopamine receptor [6]) [nM] | Activity (D(2) dopamine receptor [7]) |
| --- | --- | --- | --- | --- | --- | --- | --- | --- | --- | --- | --- | --- |
| CN1CCc2cc(O)c(O)cc2C1Cc1ccccc1Br (stereo not drawn) | 286 | Dose-dependent effect | 13.8 | 7.86 | 48.4 | 31.9 | Dose-dependent effect | 197 | 35 | 96 | 2950 | Active |
| CN1CCN(C2=Nc3cc(Cl)ccc3Nc3ccccc32)CC1 [CLOZAPINE] | – | – | 56.9 | 7.25 | – | – | – | – | – | 96 | – | – |
| CN1CCc2cc(O)c(O)c3c2C1Cc1ccccc1-3 (stereo not drawn) | – | Dose-dependent effect | 551 | 6.26 | 92.7 | 50.7 | Dose-dependent effect | 838 | – | 73 | – | – |
